≈ marks a conversion by molar mass, not a printed value. Calls of active or inactive are those of the source. The calls are words filed in the database; no cut-off is given here.
Legend:
Cyberlindnera jadinii = test: Antimicrobial activity against Candida utilis ATCC 9950 incubated for 24 hrs by NCCLS protocol based method; assay type: functional; settings: Williopsis jadinii, ATCC 9950, 24 h
Aspergillus flavus = test: Antimicrobial activity against Aspergillus flavus ATCC 204304 incubated for 24 hrs by NCCLS protocol based method; assay type: functional; settings: ATCC 204304, 24 h
Saccharomyces cerevisiae = test: Antimicrobial activity against beer yeast ATCC 9763 incubated for 24 hrs by NCCLS protocol based method; assay type: functional; settings: ATCC 9763, 24 h
[1] = Antimicrobial activity against Candida mycoderma ATCC 9888 incubated for 24 hrs by NCCLS protocol based method; assay type: functional, Candida vini; settings: Kregervanrija fluxuum, ATCC 9888, 24 h
Candida albicans = test: Antimicrobial activity against Candida albicans ATCC 10231 incubated for 24 hrs by NCCLS protocol based method; settings: ATCC 10231, 24 h
[2] = Antimicrobial activity against Eberthella typhosa ATCC 14028 incubated for 24 hrs by NCCLS protocol based method; assay type: functional; settings: ATCC 14028, 24 h
How it was run: (§1)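 Standard two-fold serial broth microdilution in 96-well plates per NCCLS; MIC (µg/mL) read as lowest concentration giving complete inhibition of microbial growth. Berberine, chloromycin and norfloxacin served as positive controls.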

Pseudomonas aeruginosa = test: Antimicrobial activity against Pseudomonas aeruginosa ATCC 27853 incubated for 24 hrs by NCCLS protocol based method; assay type: functional; settings: ATCC 27853, 24 h
How it was run: (§2)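 Two-fold serial broth microdilution in 96-well plates per NCCLS standards. MIC (µg/mL) taken as the lowest concentration giving complete growth inhibition. Berberine, chloromycin and norfloxacin were positive controls for bacteria; fluconazole for fungi.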

Escherichia coli = test: Antimicrobial activity against Escherichia coli JM109 incubated for 24 hrs by NCCLS protocol based method; assay type: functional; settings: JM109, 24 h; how it was run: as §2
Proteus hauseri = test: Antimicrobial activity against Bacillus proteus ATCC13315 incubated for 24 hrs by NCCLS protocol based method; assay type: functional; settings: ATCC13315, 24 h; how it was run: as §2
Staphylococcus aureus [3] = test: Antimicrobial activity against methicillin-resistant Staphylococcus aureus N315 incubated for 24 hrs by NCCLS protocol based method; assay type: functional; settings: N315, 24 h; how it was run: as §1
Staphylococcus aureus [4] = test: Antimicrobial activity against Staphylococcus aureus ATCC 25923 incubated for 24 hrs by NCCLS protocol based method; assay type: functional; settings: ATCC 25923, 24 h; how it was run: as §2
Bacillus subtilis = test: Antimicrobial activity against Bacillus subtilis ATCC 6633 incubated for 24 hrs by NCCLS protocol based method; assay type: functional; settings: ATCC 6633, 24 h; how it was run: as §2
Micrococcus luteus = test: Antimicrobial activity against Micrococcus luteus ATCC 4698 incubated for 24 hrs by NCCLS protocol based method; assay type: functional; settings: ATCC 4698, 24 h; how it was run: as §2
[5] = (§3) Cytotoxicity against human HepG2 cells assessed as cell viability at 6.25 to 100 ug/ml by MTT assay; assay type: cell-based; settings: HepG2 cells, read-out: Activity
How it was run: (§4)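 HepG2 cells exposed to compound up to 100 μg/mL. Viability read by colorimetric MTT assay with berberine as control. Mean of three parallels ± one standard deviation.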

HepG2 [6] = test: Induction of ROS production in human HepG2 cells at 6.25 to 100 uM by DCFH-DA as probe based fluorescence microscopy; assay type: functional, cell-based
How it was run: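 Intracellular ROS detected with the fluorescent probe DCFH-DA and imaged by fluorescence microscopy. Compounds tested at 6.25, 12.5, 25, 50 and 100 μM, with berberine for comparison.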

Calf thymus DNA [7] = test: Binding affinity to calf thymus DNA by UV-Visible spectroscopy; assay type: nucleic-acid assay; settings: Bos taurus
How it was run: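 Calf thymus DNA held at a fixed concentration in Tris-HCl buffer pH 7.4, titrated with increasing compound. UV-vis absorption spectra recorded in 1.0 cm quartz cells, following the 260 nm DNA band. DNA concentration set from A260 using ε260 = 6600 L mol⁻¹ cm⁻¹ per phosphate. Purity confirmed by A260/A280 > 1.8.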

Calf thymus DNA [8] = test: Binding affinity to calf thymus DNA by neutral red dye based UV-Visible spectroscopy; assay type: nucleic-acid assay; settings: Bos taurus
HepG2 [9] = test: as §3; assay type: cell-based; settings: hepg2; how it was run: as §4

Structure (SMILES)	MIC80 (Cyberlindnera jadinii) [µg/mL]	MIC80 (Aspergillus flavus) [µg/mL]	MIC80 (Saccharomyces cerevisiae) [µg/mL]	MIC80 [1] [µg/mL]	MIC80 (Candida albicans) [µg/mL]	MIC [2] [µg/mL]	MIC (Pseudomonas aeruginosa) [µg/mL]	MIC (Escherichia coli) [µg/mL]	MIC (Proteus hauseri) [µg/mL]	MIC (Staphylococcus aureus [3]) [µg/mL]	MIC (Staphylococcus aureus [4]) [µg/mL]	MIC (Bacillus subtilis) [µg/mL]	MIC (Micrococcus luteus) [µg/mL]	viability [5] [%]	Activity (HepG2 [6])	K (Calf thymus DNA [7]) [×10³ L/mol]	Activity (Calf thymus DNA [8])	Activity (HepG2 [9])
OC(Cn1cncn1)(Cn1cncn1)c1ccc(F)cc1F [FLUCONAZOLE]	8 (≈ 26.1 µM)	256 (≈ 836 µM)	16 (≈ 52.2 µM)	32 (≈ 104 µM)	32 (≈ 104 µM)													
CCCCCCCCCCCCCCCCCc1nccn1Cc1cc(OC)c(O)c2c[n+]3c(cc12)-c1cc2c(cc1CC3)OCO2.[Cl-]	512	256	256	256	256	512	256	256	256	128	256	256	256					
CCc1nccn1Cc1cc(OC)c(O)c2c[n+]3c(cc12)-c1cc2c(cc1CC3)OCO2.[Cl-]	64	128	16	256	64	64	64	32	64	16	8	32	16					
COc1cc(Cn2ccnc2)c2cc3[n+](cc2c1O)CCc1cc2c(cc1-3)OCO2.[Cl-]	32	64	32	128	64	1	64	32	64	32	32	8	16	> 87	Active	5.22	Active	
COc1cc(Cn2cc(C)nc2C)c2cc3[n+](cc2c1O)CCc1cc2c(cc1-3)OCO2.[Cl-]	128	128	256	128	128	128	128	128	128	64	64	128	64					
COc1cc(Cn2ccnc2C)c2cc3[n+](cc2c1O)CCc1cc2c(cc1-3)OCO2.[Cl-]	32	32	16	128	64	32	64	32	64	32	16	64	16					
CCc1nc(C)cn1Cc1cc(OC)c(O)c2c[n+]3c(cc12)-c1cc2c(cc1CC3)OCO2.[Cl-]	128	128	128	128	128	128	128	128	128	64	64	128	64					
CCCCc1nccn1Cc1cc(OC)c(O)c2c[n+]3c(cc12)-c1cc2c(cc1CC3)OCO2.[Cl-]	256	64	64	256	64	128	128	128	128	32	32	64	32					
CCn1cc(C(=O)O)c(=O)c2cc(F)c(N3CCNCC3)cc21 [NORFLOXACIN]						4 (≈ 12.5 µM)	2 (≈ 6.26 µM)	16 (≈ 50.1 µM)	4 (≈ 12.5 µM)	8 (≈ 25.1 µM)	2 (≈ 6.26 µM)	1 (≈ 3.13 µM)	2 (≈ 6.26 µM)					
CCCc1nccn1Cc1cc(OC)c(O)c2c[n+]3c(cc12)-c1cc2c(cc1CC3)OCO2.[Cl-]	128	128	32	128	64	64	128	64	64	32	16	64	32					
COc1ccc2cc3[n+](cc2c1OC)CCc1cc2c(cc1-3)OCO2.[Cl-] [BERBERINE CHLORIDE]	256	512	128	128	512	512	256	512	256	128	512	512	512					Toxic
CCCCCCCCCCCc1nccn1Cc1cc(OC)c(O)c2c[n+]3c(cc12)-c1cc2c(cc1CC3)OCO2.[Cl-]	256	256	128	128	128	256	256	256	128	64	128	128	128					
COc1cc(Cn2cnc(C)c2)c2cc3[n+](cc2c1O)CCc1cc2c(cc1-3)OCO2.[Cl-]	64	64	32	128	128	64	128	32	32	32	8	32	16					
